Measurements as given in BindingDB's records for doi:10.1016/j.ejmech.2011.10.030 (Helwan University, 2011).

Molecular target: Beta-lactamase (Pseudomonas aeruginosa, UniProt Q79MP6)
Assay: Competitive inhibition of Pseudomonas aeruginosa metallo-beta-lactamase IMP-1 expressed in Escherichia coli BL21(DE3) using CENTA as substrate by spectrophotometric analysis
Summary of the method: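 IMP-1 lacking the first 21 signal-peptide residues, recombinantly expressed and purified, at 2 nM final. Buffer was 50 mM HEPES, 0.1 M NaCl, 100 µM ZnCl2, pH 7.0, with BSA at 20 µg/mL final. CENTA was varied from 5 to 70 µM final at three inhibitor concentrations. […] was read at 405 nm on a plate reader, and data were fitted by non-linear regression.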

Sequence of Beta-lactamase (Q79MP6 whole entry): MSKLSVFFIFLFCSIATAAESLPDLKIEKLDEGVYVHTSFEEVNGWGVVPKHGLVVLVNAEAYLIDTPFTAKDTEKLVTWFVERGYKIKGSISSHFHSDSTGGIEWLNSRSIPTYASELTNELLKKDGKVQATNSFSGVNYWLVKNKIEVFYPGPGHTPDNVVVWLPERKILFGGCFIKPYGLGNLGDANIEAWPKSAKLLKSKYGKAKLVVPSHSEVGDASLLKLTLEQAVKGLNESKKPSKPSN

Row | SMILES | Ki
1 | Cc1ccc(-n2c(-c3ccccc3)c(-c3ccccc3)c3c(Cl)ncnc32)cc1 | 19 µM
2 | Cc1ccc(-n2cc(-c3ccccc3)c3c(Cl)ncnc32)cc1 | 33 µM
3 | Cc1ccc(-n2c(-c3ccccc3)c(-c3ccccc3)c3c(N/N=C/c4ccccc4)ncnc32)cc1 | 18 µM
4 | Cc1ccc(-n2c(-c3ccccc3)c(-c3ccccc3)c3c2ncn2c(=S)[nH]nc32)cc1 | 15 µM
5 | COc1ccc(-n2c3c(c(-c4ccccc4)c2-c2ccccc2)C(=C(C#N)C#N)NC=N3)cc1 | 29 µM
6 | COc1ccc(-n2c(-c3ccccc3)c(-c3ccccc3)c3c(Cl)ncnc32)cc1 | 12 µM
